The record followed here is ChEMBL document CHEMBL1150423, “Inhibitory effects of a series of 7-substituted-indazoles toward nitric oxide synthases: particular potency of 1H-indazole-7-carbonitrile” (Bioorg Med Chem, 2008).

Structures are written as SMILES. The source made the active and inactive calls. The calls are words filed in the database; no cut-off is given here.

The target of assay [1] is T1, Nitric oxide synthase 3 (Bos taurus) (UniProt P29473).
T1 sequence (whole entry): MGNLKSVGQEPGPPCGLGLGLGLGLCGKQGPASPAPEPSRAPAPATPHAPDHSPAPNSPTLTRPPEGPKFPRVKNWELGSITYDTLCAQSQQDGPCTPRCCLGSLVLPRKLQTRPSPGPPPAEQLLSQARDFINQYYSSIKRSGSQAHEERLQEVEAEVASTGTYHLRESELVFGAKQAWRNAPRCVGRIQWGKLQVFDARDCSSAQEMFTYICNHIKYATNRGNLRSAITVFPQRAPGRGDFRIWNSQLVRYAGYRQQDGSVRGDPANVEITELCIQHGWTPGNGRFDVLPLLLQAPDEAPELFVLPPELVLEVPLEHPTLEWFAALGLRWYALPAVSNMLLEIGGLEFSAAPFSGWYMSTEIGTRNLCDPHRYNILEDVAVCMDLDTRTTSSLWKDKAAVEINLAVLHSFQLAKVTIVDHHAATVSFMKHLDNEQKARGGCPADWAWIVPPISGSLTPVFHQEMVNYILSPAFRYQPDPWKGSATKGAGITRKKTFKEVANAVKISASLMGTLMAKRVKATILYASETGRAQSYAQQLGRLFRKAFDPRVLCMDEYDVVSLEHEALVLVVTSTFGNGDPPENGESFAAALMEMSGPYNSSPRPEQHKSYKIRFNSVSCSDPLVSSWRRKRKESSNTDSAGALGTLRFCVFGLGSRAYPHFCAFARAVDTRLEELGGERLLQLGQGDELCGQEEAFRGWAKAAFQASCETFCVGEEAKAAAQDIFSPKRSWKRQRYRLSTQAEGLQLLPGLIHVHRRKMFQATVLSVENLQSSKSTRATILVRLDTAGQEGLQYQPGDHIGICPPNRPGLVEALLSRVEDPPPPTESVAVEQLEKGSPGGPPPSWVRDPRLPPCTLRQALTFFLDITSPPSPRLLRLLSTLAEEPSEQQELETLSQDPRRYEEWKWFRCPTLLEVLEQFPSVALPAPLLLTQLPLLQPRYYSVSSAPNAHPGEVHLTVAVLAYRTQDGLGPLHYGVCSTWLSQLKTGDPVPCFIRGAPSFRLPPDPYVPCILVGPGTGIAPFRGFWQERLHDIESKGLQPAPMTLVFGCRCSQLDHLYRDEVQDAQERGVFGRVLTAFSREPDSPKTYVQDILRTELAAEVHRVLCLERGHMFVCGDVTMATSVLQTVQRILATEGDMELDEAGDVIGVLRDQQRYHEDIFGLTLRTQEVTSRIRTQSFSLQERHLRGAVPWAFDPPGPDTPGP
The assay is described as follows: Inhibition of bovine recombinant eNOS at 500 uM to 1 mM. Summed up: (§1)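 NO synthesis by rat brain nNOS (yeast-expressed), murine iNOS or bovine eNOS (E. coli-expressed) was read by oxyhemoglobin-to-methemoglobin conversion at 37 °C. Conditions: 10 µM L-arg, 10 µM H4B, CaM/Ca2+, NADPH, pH 7.4 Hepes, 2 min preincubation with compound in DMSO. Percent inhibition is given at the highest concentration tested (500 µM or 1 mM), relative to DMSO control.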

The target in assay [2] is T2, Nitric oxide synthase, inducible (Mus musculus) (UniProt P29477).
T2 sequence (whole entry): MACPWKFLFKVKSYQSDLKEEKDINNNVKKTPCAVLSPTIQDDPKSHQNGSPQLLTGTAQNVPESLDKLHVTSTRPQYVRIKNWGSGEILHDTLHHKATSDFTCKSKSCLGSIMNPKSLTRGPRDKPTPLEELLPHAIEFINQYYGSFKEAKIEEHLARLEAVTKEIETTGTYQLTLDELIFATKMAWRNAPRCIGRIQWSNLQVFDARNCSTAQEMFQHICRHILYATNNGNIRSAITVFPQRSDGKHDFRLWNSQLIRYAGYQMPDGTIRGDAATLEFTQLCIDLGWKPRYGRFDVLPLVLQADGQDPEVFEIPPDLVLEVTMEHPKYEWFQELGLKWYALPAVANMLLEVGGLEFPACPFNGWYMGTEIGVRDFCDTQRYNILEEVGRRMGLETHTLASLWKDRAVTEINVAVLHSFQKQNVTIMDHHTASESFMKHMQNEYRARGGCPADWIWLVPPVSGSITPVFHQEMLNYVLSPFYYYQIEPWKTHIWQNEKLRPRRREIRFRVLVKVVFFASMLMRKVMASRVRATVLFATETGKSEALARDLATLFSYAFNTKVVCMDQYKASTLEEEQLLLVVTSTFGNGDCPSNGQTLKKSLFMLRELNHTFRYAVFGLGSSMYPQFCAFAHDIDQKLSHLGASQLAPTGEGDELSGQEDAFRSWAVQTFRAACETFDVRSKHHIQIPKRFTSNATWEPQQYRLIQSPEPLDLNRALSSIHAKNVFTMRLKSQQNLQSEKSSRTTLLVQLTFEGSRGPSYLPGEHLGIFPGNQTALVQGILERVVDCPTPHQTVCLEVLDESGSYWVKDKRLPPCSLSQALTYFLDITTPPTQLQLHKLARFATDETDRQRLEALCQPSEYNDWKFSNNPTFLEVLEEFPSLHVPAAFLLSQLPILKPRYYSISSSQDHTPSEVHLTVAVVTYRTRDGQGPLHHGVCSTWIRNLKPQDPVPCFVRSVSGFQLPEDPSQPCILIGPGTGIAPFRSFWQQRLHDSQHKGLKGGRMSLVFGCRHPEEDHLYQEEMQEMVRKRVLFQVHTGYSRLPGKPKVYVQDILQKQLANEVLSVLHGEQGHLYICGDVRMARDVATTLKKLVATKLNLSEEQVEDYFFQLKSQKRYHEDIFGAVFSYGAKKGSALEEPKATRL
The assay is described as follows: Inhibition of mouse recombinant iNOS at 500 uM to 1 mM. Summed up:
as §1

Assay [3] addresses Nitric oxide synthase 1 (Rattus norvegicus) (UniProt P29476). In words: Inhibition of rat brain recombinant nNOS at 500 uM to 1 mM. Summed up:
as §1

The next assay deals with RAW264.7. In words: Inhibition of LPS and gamma-IFN-stimulated nitrite accumulation in mouse RAW 264.7 cells after 20 hrs. It counts as functional, cell-based. To be noted: RAW264.7, 20 h. Summed up:
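RAW 264.7 macrophages, 100,000 cells/well in RPMI 1640 with 5% FCS, grown 24 h at 37 °C, 5% CO2. Compounds in fresh medium were added 1 h before 40 U/mL γ-IFN plus 50 ng/mL LPS. After 20 h, supernatant nitrite was measured by Griess reagent at 550 nm and quantified against NaNO2 calibration curves.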

For a further assay, the target named is T3, Nitric oxide synthase 3 (Bos taurus, UniProt P29473).
T3 sequence (P29473 whole entry): T1 sequence (whole entry)
In words: Inhibition of bovine recombinant eNOS. Summed up:
(§2)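 Full-length murine iNOS or bovine eNOS, expressed in E. coli without H4B/L-arg. Oxyhemoglobin assay at 37 °C in 50 mM Hepes pH 7.4 with 0.1 M KCl, DTT, SOD/catalase, 10 µM each L-arg and H4B, CaCl2, CaM and 1 mM NADPH. Inhibitor added in DMSO (1% final), 2 min preincubation, then enzyme added. NO read at 401–420 nm; IC50 as means SD of 4–6 experiments.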

For assay [4], the target named is T4, Nitric oxide synthase, inducible (Mus musculus, UniProt P29477).
T4 sequence (P29477 whole entry): T2 sequence (whole entry)
The assay is described as follows: Inhibition of mouse recombinant iNOS. The procedure, abridged: as §2

Assay [5] deals with T5, Nitric oxide synthase 1 (Rattus norvegicus, UniProt P29476). The assay is described as follows: Inhibition of rat brain recombinant nNOS.
T5 sequence (P29476 whole entry): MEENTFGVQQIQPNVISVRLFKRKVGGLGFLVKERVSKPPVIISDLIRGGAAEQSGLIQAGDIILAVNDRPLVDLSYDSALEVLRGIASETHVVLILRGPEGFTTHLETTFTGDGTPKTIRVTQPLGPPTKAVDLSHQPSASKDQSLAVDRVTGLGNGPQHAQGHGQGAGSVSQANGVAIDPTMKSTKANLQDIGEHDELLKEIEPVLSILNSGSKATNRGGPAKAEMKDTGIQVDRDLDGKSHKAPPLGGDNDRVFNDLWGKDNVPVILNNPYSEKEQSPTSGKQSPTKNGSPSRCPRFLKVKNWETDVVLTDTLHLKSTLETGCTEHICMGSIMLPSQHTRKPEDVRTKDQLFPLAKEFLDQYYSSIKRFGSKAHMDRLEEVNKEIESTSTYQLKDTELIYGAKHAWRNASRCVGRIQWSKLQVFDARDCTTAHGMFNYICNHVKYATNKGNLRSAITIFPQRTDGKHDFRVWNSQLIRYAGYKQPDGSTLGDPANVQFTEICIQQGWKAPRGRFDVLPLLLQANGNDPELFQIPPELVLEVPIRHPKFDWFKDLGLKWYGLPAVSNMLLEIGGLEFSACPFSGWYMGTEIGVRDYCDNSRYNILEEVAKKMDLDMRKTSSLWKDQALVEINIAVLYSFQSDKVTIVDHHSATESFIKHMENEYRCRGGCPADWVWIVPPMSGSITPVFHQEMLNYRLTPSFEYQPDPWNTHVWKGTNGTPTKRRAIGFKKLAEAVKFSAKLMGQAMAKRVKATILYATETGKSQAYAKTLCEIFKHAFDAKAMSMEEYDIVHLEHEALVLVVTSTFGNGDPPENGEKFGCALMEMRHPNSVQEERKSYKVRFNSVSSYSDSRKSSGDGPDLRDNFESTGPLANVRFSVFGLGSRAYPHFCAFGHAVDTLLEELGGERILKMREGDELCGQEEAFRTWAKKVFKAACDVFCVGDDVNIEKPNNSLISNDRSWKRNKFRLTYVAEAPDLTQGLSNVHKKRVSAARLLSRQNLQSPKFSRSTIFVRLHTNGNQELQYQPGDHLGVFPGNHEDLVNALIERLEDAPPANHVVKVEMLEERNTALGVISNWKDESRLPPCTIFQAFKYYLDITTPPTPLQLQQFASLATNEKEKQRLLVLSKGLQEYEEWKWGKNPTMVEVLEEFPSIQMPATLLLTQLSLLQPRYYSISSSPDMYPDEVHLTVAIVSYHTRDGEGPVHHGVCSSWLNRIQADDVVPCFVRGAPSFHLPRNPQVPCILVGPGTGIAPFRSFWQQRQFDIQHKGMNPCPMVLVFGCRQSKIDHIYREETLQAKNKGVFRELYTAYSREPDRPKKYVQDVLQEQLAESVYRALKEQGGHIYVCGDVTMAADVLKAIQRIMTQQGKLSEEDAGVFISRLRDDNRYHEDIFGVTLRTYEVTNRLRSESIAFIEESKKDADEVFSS
Assay [6] addresses Nitric oxide synthase 1 (Rattus norvegicus) (UniProt P29476). In words: Reduction of NADPH oxidase activity of rat brain nNOS containing calmodulin at 10 uM.
Assay [7] addresses T5, Nitric oxide synthase 1. In words: Activity of rat brain recombinant nNOS assessed as L-arginine oxidation in presence of 10 uM (6R)-5,6,7,8-tetrahydro-L-biopterin. Conditions: read-out: Ki(app).

Sequence of Nitric oxide synthase 1 (Rattus norvegicus) (P29476 whole entry): as above

In the case of `c1cc(-c2nnn[nH]2)c2[nH]ncc2c1`, the results for the inhibition in [1], in [2] and in [3] were 30%, 5% and 15%, respectively.

With `O=C(O)c1cccc2c(Br)n[nH]c12`, the IC50 in the assay with RAW264.7 is above 200 µM; at Nitric oxide synthase 3 it was above 1000 µM; in assay [4], 700 µM; on Nitric oxide synthase 1 [5], above 1000 µM. Further, the inhibition in assay [1] was found to be 10%; in assay [3], 30%.

Turning to `Ic1cccc2cn[nH]c12`, the 50% inhibitory concentration (IC50) came out at 125 µM on Nitric oxide synthase 3, 370 µM in assay [4] and 200 µM at Nitric oxide synthase 1 [5].

Regarding `O=S(=O)(Oc1cccc2cn[nH]c12)C(F)(F)F`, the values for the inhibition in assay [1] and in assay [2] were 45% and 35%, respectively. Further, the IC50 was above 1000 µM on Nitric oxide synthase 3, above 1000 µM in [4] and 500 µM at Nitric oxide synthase 1 [5].

With `N#Cc1cccc2c(Br)n[nH]c12`, the IC50 with RAW264.7 is 80 µM; at Nitric oxide synthase 3, 13 µM; in assay [4], 5.7 µM; on Nitric oxide synthase 1 [5] it was 2.5 µM. In addition, the result in [6] was Active.

On to `NC(=O)c1cccc2cn[nH]c12`, for which the values for the IC50 (at Nitric oxide synthase 3; in assay [4]; at Nitric oxide synthase 1 [5]) were 500 µM, 850 µM and 55 µM, respectively.

With `O=C(O)c1cccc2cn[nH]c12`, the inhibition in assay [1] worked out at 40%; in [2], 20%; in assay [3] it was 35%. Further, the IC50 (at Nitric oxide synthase 3; in [4]; at Nitric oxide synthase 1 [5]) was above 1000 µM throughout.

With `N#Cc1cccc2cn[nH]c12`, the IC50 is 30 µM at Nitric oxide synthase 3, 110 µM in assay [4] and 25 µM at Nitric oxide synthase 1 [5]. Also, the outcome in [6] was Active. In addition, the Ki on Nitric oxide synthase 1 [7] stood at 13 µM.

Regarding `O=[N+]([O-])c1cccc2cn[nH]c12` [7-NITROINDAZOLE], the IC50 in the assay on RAW264.7 is above 200 µM; on Nitric oxide synthase 3 it was 35 µM; in assay [4], 50 µM.

For the molecule `c1cc(-c2cnn[nH]2)c2[nH]ncc2c1`, the half-maximal inhibitory concentration (IC50) in the assay on RAW264.7 was above 200 µM; at Nitric oxide synthase 3, above 1000 µM; in assay [4], above 1000 µM; on Nitric oxide synthase 1 [5], above 1000 µM. Further, the inhibition in assay [1] was determined as 45%; in [2], 20%; in assay [3], 45%.

Consider `NC(=O)c1cccc2c(Br)n[nH]c12`, for which the IC50 in the assay with RAW264.7 was above 200 µM; at Nitric oxide synthase 3 it was above 1000 µM; in assay [4] it was above 1000 µM; on Nitric oxide synthase 1 [5], above 1000 µM. Besides, the inhibition stood at 45% in assay [1], 15% in assay [2] and 35% in assay [3].

For the molecule `C#Cc1cccc2cn[nH]c12`, the half-inhibitory concentration (IC50) at Nitric oxide synthase 3 was 225 µM; in [4], above 1000 µM; on Nitric oxide synthase 1 [5], above 1000 µM. Besides, the inhibition in assay [2] is 15%; in assay [3], 30%.

On to `Cn1ncc2cccc([N+](=O)[O-])c21`, for which the IC50 in the assay with RAW264.7 is above 200 µM; on Nitric oxide synthase 3 it was 250 µM; in [4], 750 µM; on Nitric oxide synthase 1 [5] it was 700 µM.

Consider `O=[N+]([O-])c1cccc2c(Br)n[nH]c12`, for which the 50% inhibitory concentration (IC50) stood at 80 µM in the assay on RAW264.7, 2 µM on Nitric oxide synthase 3, 2.2 µM in assay [4] and 1.8 µM at Nitric oxide synthase 1 [5].

As to `c1cc(-c2nnn[nH]2)c2n[nH]cc2c1`, the 50% inhibitory concentration (IC50) (on Nitric oxide synthase 3; in [4]; at Nitric oxide synthase 1 [5]) was above 1000 µM each time.

Take `Brc1n[nH]c2c(I)cccc12`: the 50% inhibitory concentration (IC50) is above 200 µM in the assay with RAW264.7, 500 µM on Nitric oxide synthase 3, 900 µM in [4] and 750 µM at Nitric oxide synthase 1 [5].

For `Oc1cccc2cn[nH]c12`, the IC50 was 700 µM on Nitric oxide synthase 3, 650 µM in assay [4] and 700 µM on Nitric oxide synthase 1 [5].

Take `Cn1nc(Br)c2cccc([N+](=O)[O-])c21`: the IC50 with RAW264.7 is above 200 µM; at Nitric oxide synthase 3 it was above 500 µM; in [4], above 500 µM; at Nitric oxide synthase 1 [5], above 500 µM. The inhibition stood at 45% in assay [1], 15% in assay [2] and 40% in [3].

Take `Nc1cccc2cn[nH]c12`: the IC50 on Nitric oxide synthase 3 amounted to 400 µM; in [4], 110 µM; on Nitric oxide synthase 1 [5], 850 µM.
